Assay results published in ChEMBL document CHEMBL1157775, “Novel hexahydropyrrolo[3,4-c]pyrrole CCR5 antagonists” (Bioorg Med Chem Lett, 2010).

Assays:
[1] = Intrinsic clearance in dog liver microsomes assessed per mg of protein; type: ADME, Canis lupus familiaris, Microsome
[2] = Oral bioavailability in rat at 10 mg/kg; type: ADME, organism-based; settings: in vivo
In short: (§1)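 Rat PK. Single IV dose of 1 mg/kg and oral dose of 10 mg/kg. Oral AUC (ng·h/mL) and %F were derived from the PO arm. Clearance (mL/min/kg) was taken from the IV arm.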

[3] = biological target: C-C chemokine receptor type 5 (Homo sapiens, UniProt P51681); assay: Binding affinity at CCR5 receptor by radiolabeled RANTES binding assay
[4] = Clearance in dog at 1 mg/kg, iv; type: ADME, organism-based, Canis lupus familiaris; set-up: dose 1 mg/kg, route intravenous; settings: in vivo
In short: (§2)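 Dog PK. Single IV dose of 1 mg/kg, then an oral dose of 10 mg/kg; one case used 1 mg/kg both IV and PO. AUC and %F were determined after the oral dose. Clearance (ml/min/kg) was determined from the IV dose.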

[5] = Oral bioavailability in dog at 10 mg/kg; type: ADME, organism-based, Canis lupus familiaris; settings: in vivo; in short: as §2
[6] = AUC in dog at 10 mg/kg, po; type: ADME, organism-based, Canis lupus familiaris; set-up: dose 10 mg/kg, route oral; settings: plasma; in short: as §2
[7] = Intrinsic clearance in rat liver microsomes assessed per mg of protein; type: ADME, Microsome
In short: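 Rat liver microsomes. Intrinsic clearance is expressed per mg protein. Values ≥90 µl/min were taken as high clearance.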

[8] = AUC in rat at 10 mg/kg, po; type: ADME, organism-based; set-up: dose 10 mg/kg, route oral; settings: plasma; in short: as §1
[9] = Intrinsic clearance in human liver microsomes assessed per mg of protein; type: ADME, Microsome
In short: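 Human liver microsomes. Intrinsic clearance is expressed as µl/min/mg protein.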

[10] = tested on: Human immunodeficiency virus 1; assay: Antiviral activity against HIV1 NL4-3 infected in human JC53-BL cells assessed as luciferase activity after 3 days post infection; type: functional, organism-based; settings: Human immunodeficiency virus 1, NL4-3, JC53BL, 72 h
In short: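 Pseudotyped virus in culture supernatant was harvested after 2 days. It was used to infect JC53-BL reporter cells. Luciferase reporter activity was read 3 days post-infection. IC50 in nM is reported as the mean of two experiments.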

[11] = Clearance in rat at 1 mg/kg, iv; type: ADME, organism-based; set-up: dose 1 mg/kg, route intravenous; settings: in vivo; in short: as §1
[12] = Permeability from apical to basolateral side of human Caco-2 cells after 21 days; type: ADME, cell-based; settings: read-out: permeability
[13] = tested on: Caco-2; assay: Efflux ratio of permeability from basolateral to apical over apical to basolateral side in human Caco-2 cells after 21 days; settings: caco-2, 504 h

C-C chemokine receptor type 5, sequence (P51681 whole entry): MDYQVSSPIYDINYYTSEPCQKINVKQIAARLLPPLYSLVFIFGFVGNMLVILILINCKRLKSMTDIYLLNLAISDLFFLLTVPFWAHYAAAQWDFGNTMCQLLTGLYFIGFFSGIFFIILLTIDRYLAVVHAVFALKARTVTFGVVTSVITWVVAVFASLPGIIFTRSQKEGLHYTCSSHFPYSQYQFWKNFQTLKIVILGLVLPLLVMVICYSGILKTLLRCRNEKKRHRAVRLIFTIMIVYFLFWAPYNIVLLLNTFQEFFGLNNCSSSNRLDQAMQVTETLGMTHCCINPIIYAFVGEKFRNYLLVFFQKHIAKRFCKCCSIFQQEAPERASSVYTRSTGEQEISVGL

IC50 [3] [nM] | microsomal CLint [7] [µL/min/mg] | microsomal CLint [9] [µL/min/mg] | IC50 [10] [nM] | Compound | also measured
27 | 46 | 83 | 6 | Cc1ncnc(C)c1C(=O)N1C[C@H]2CN(CC[C@H](NC(=O)CC3CCC(F)(F)CC3)c3ccccc3)C[C@H]2C1 | microsomal CLint [1]: 30 µL/min/mg; bioavailability [2]: 15%; clearance [4]: 44 mL/min/kg; bioavailability [5]: 103%; AUC [6]: 4210 ng·h/mL; AUC [8]: 215 ng·h/mL; clearance [11]: 99 mL/min/kg
7 | 89 | 67 |  | Cc1ccnc(C)c1C(=O)N1C[C@H]2CN(CC[C@H](NC(=O)C3CCCC3)c3ccccc3)C[C@H]2C1 | bioavailability [2]: 6.4%; Papp A→B [12]: 4 ×10⁻⁶ cm/s; AUC [8]: 65 ng·h/mL; clearance [11]: 151 mL/min/kg
14 | 51 | 35 |  | Cc1ncnc(C)c1C(=O)N1C[C@H]2CN(CC[C@H](NC(=O)C3CCCC3)c3ccccc3)C[C@H]2C1 | bioavailability [2]: 17%; Papp A→B [12]: 1.3 ×10⁻⁶ cm/s; AUC [8]: 309 ng·h/mL; clearance [11]: 131 mL/min/kg
34 | 31 | 30 | 203 | Cc1ncnc(C)c1C(=O)N1C[C@H]2CN(CC[C@H](NC(=O)CC3CC(F)(F)C3)c3cccc(C#N)c3)C[C@H]2C1 | 
30 | 25 | 25 | 6 | Cc1cc(=O)[nH]c(C)c1C(=O)N1C[C@H]2CN(CC[C@H](NC(=O)C3CCCC3)c3ccccc3)C[C@H]2C1 | Papp A→B [12]: 0.5 ×10⁻⁶ cm/s; Ratio [13]: 5
30 |  | 45 | 41 | Cc1ncnc(C)c1C(=O)N1C[C@H]2CN(CC[C@H](NC(=O)CC3CC(F)(F)C3)c3cc(F)cc(F)c3)C[C@H]2C1 | 
20 | 61 | 60 | 3 | Cc1ncnc(C)c1C(=O)N1C[C@H]2CN(CC[C@H](NC(=O)CC3CC(F)(F)C3)c3ccccc3)C[C@H]2C1 | 
4 |  |  | 9 | Cc1cccc(C)c1C(=O)N1C[C@H]2CN(CC[C@H](NC(=O)C3CCC(F)(F)CC3)c3ccccc3)C[C@H]2C1 | 
6 | 517 | 236 | 3 | Cc1cc(F)cc(C)c1C(=O)N1C[C@H]2CN(CC[C@H](NC(=O)C3CCCC3)c3ccccc3)C[C@H]2C1 | 
12 | 24 | 113 | 1.1 | Cc1ncnc(C)c1C(=O)N1C[C@H]2CN(CC[C@H](NC(=O)CC3CCC(F)(F)CC3)c3cccc(F)c3)C[C@H]2C1 | 
12 | 144 | 227 |  | Cc1cc(C#N)nc(C)c1C(=O)N1C[C@H]2CN(CC[C@H](NC(=O)C3CCCC3)c3ccccc3)C[C@H]2C1 | Papp A→B [12]: 3 ×10⁻⁶ cm/s
19 |  |  | 545 | Cc1noc(C)c1C(=O)N1C[C@H]2CN(CC[C@H](NC(=O)C3CCCC3)c3ccccc3)C[C@H]2C1 | 

Further lines, the compound ahead of its results:

Compound | IC50 [3] [nM] | microsomal CLint [7] [µL/min/mg] | microsomal CLint [9] [µL/min/mg] | IC50 [10] [nM] | also measured
CC(=O)N1C[C@H]2CN(CC[C@H](NC(=O)C3CCCC3)c3ccccc3)C[C@H]2C1 | 465 |  |  | > 1000 | 
Cc1cccc(C)c1C(=O)N1C[C@H]2CN(CC[C@H](NC(=O)C3CCOC3)c3ccccc3)C[C@H]2C1 (some centres undefined) | 15 |  |  | 101 | 
Cc1cccc(C)c1C(=O)N1C[C@H]2CN(CC[C@H](NC(=O)C3CCCC3)c3ccccc3)C[C@H]2C1 | 6 | 322 | 256 | 7 | bioavailability [2]: 2.7%; Papp A→B [12]: 4 ×10⁻⁶ cm/s; Ratio [13]: 5; AUC [8]: 31 ng·h/mL; clearance [11]: 134 mL/min/kg
COc1cc(C)c(C(=O)N2C[C@H]3CN(CC[C@H](NC(=O)C4CCCC4)c4ccccc4)C[C@H]3C2)c(C)c1 | 26 | 236 | 241 | 0.4 | Papp A→B [12]: 33 ×10⁻⁶ cm/s; Ratio [13]: 2
Cc1cccc(C)c1C(=O)N1C[C@H]2CN(CC[C@H](NC(=O)c3ccccc3)c3ccccc3)C[C@H]2C1 | 8 |  |  | 124 | 
CCO/N=C(\c1ccc(Br)cc1)C1CCN(C2(C)CCN(C(=O)c3c(C)cccc3C)CC2)CC1 | 6 |  |  | 4 | 
Cc1cccc(C)c1C(=O)N1C[C@H]2CN(CC[C@H](NC(=O)c3ccoc3)c3ccccc3)C[C@H]2C1 | 18 |  |  | 85 | 
Cc1cccc(Cl)c1C(=O)N1C[C@H]2CN(CC[C@H](NC(=O)C3CCCC3)c3ccccc3)C[C@H]2C1 | 9 |  | 264 | 3 | 
Cc1cccc(C)c1C(=O)N1C[C@H]2CN(CC[C@H](NC(=O)C3CCCCC3)c3ccccc3)C[C@H]2C1 | 3 |  |  | 30 | 
O=C(N[C@@H](CCN1C[C@@H]2CN(C(=O)c3c(Cl)cccc3Cl)C[C@@H]2C1)c1ccccc1)C1CCCC1 | 14 |  | 389 | 92 | 
Cc1cccc(C)c1C(=O)N1C[C@H]2CN(CC[C@H](NC(=O)C3CCC3)c3ccccc3)C[C@H]2C1 | 7 |  |  | 39 | 
Cc1cccc(C)c1C(=O)N1C[C@H]2CN(CC[C@H](NC(=O)C(C)C)c3ccccc3)C[C@H]2C1 | 11 |  |  | 100 | 
Cc1nnc(C(C)C)n1[C@H]1C[C@H]2CC[C@@H](C1)N2CC[C@H](NC(=O)C1CCC(F)(F)CC1)c1ccccc1 [MARAVIROC] |  |  |  | 3 | 
Cc1cc[n+]([O-])c(C)c1C(=O)N1C[C@H]2CN(CC[C@H](NC(=O)C3CCCC3)c3ccccc3)C[C@H]2C1 | 44 | 12 | 6 | 19 | Papp A→B [12]: 0.1 ×10⁻⁶ cm/s; Ratio [13]: 300
CC(=O)N[C@@H](CCN1C[C@@H]2CN(C(=O)c3c(C)cccc3C)C[C@@H]2C1)c1ccccc1 | 15 |  |  | 132 | 
